Source: article PMC2947195 (Biochemical Journal, 2010)
Numbering of substitutions follows the chain as printed.

What was measured:
Type in all cases: cell-based
[1] = target: T1, cl-N6/C6 hRFC (Homo sapiens, UniProt P41440, C220S/C246S/C30S/C33S/C365S/C396S/C458S); assay: [3H]MTX uptake in R5 HeLa cells co-transfected with cysteine-less half-molecules; conditions: 0.5 μM [3H]MTX
T1 sequence (P41440 1-591 C30S/C33S/C220S): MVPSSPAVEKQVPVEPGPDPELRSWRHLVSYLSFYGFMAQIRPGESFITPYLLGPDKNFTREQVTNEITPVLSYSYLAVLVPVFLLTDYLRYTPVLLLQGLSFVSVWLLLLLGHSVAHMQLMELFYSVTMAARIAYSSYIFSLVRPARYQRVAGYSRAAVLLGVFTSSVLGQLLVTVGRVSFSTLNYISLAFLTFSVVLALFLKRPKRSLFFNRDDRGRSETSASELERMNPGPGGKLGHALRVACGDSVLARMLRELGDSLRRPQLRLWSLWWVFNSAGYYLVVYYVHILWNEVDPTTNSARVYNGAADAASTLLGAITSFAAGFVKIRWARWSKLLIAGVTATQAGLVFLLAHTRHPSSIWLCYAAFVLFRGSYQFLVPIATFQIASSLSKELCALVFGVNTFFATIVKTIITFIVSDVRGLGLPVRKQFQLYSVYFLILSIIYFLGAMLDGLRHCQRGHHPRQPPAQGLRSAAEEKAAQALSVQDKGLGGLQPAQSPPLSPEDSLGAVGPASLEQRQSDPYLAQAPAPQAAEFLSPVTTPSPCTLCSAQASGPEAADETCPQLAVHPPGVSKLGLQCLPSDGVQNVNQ
T1 sequence (P41440 227-537 C246S/C365S/C396S/C458S limits assumed): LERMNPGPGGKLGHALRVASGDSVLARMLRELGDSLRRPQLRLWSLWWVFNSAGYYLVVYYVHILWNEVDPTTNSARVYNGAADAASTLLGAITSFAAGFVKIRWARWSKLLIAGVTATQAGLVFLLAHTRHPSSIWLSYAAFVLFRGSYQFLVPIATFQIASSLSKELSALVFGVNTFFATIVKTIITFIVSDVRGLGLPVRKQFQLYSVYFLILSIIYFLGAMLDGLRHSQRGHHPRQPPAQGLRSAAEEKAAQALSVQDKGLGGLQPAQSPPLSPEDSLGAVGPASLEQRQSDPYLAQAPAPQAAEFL

[2] = target: T2, S313A hRFC (Homo sapiens, UniProt P41440, S313A); assay: [3H]MTX transport kinetics
T2 sequence (P41440 1-591 S313A): T1 sequence (P41440 1-591 C30S/C33S/C220S) with S30C, S33C, S220C, S313A
In short: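 Human hRFC-null K500E (K562 subline) cells were electroporated (155 V, 1000 μF) with wt or Ser313-mutant hRFC. Stable clones were selected in soft agar with G418 (1 mg/ml). [3H]MTX uptake was measured over 180 s in HBSS at 37 °C in a shaking water bath and expressed as pmol/mg protein (Lowry). Kt and Vmax came from Lineweaver–Burk plots, with Vmax normalized to densitometric Western blot hRFC levels. Three experiments, means±S.E.M.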

[3] = target: T3, S313F hRFC (Ser^313 replaced with phenylalanine) (Homo sapiens, UniProt P41440, S313F); assay: [3H]MTX uptake in transiently transfected R5 HeLa cells
T3 sequence (P41440 1-591 S313F): T1 sequence (P41440 1-591 C30S/C33S/C220S) with S30C, S33C, S220C, S313F
In short: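 Human R5 HeLa cells (transport-defective) were transiently transfected with Lipofectamine Plus, split at 24 h and assayed 24 h later. Uptake of 0.5 μM [3H]MTX ran for 2 min at 37 °C in HSM buffer (20 mM Hepes, 235 mM sucrose, pH 7.14 with MgO). Uptake was stopped with ice-cold PBS and cells solubilized in 0.5 M NaOH. Values in pmol/mg protein were normalized to HA-blot hRFC levels. Three experiments, means±S.E.M.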

- MTX uptake relative to residual level in R5 cells [1]: ~ 3 fold
- decrease of MTX transport compared with wt-N6/C6 [1]: ~ 40%
- Vmax (normalized)/Kt [2]: 0.18
- Kt ([2]; K500E stable transfectant, mean±S.E.M., n=3): 2.26 ± 0.44 µM
- Normalized Vmax ([2]; Vmax normalized to relative hRFC level on Western blots): 0.41±0.03
- MTX transport [3]: abolished
Structure (SMILES): CN(Cc1cnc2nc(N)nc(N)c2n1)c1ccc(C(=O)N[C@@H](CCC(=O)O)C(=O)O)cc1 [MTX, methotrexate]
